The results in this text go back to the array DNA melting data of Ke et al. (doi:10.1101/2024.01.08.574731).

The nature of data set [1]: folding enthalpy; higher = less favourable; fluorescence melt of hairpins on a sequencing array, two-state fit. The settings on record: sodium 0.088 M. In a few lines: (§1)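 In 50 mM Na-HEPES pH 8.0 containing 25 mM NaCl, hairpins from the library on a sequenced MiSeq flow cell were imaged for Cy3 fluorescence at 2.5 °C steps up to 60 °C, with Cy3 and quencher oligos annealed. After normalisation to pre-quench Cy3 and to control constructs, two-state fits with bootstrapping gave melting temperature and folding enthalpy. Four replicates were combined by inverse-variance weighting, and fitted temperatures were shifted up by 9.35 °C to match UV melts.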

Data set [2] in a line: melting temperature; fluorescence melt of hairpins on a sequencing array, two-state fit, raised by 9.35 °C to match UV melts. The settings on record: sodium 0.088 M. In a few lines: as §1

In the case of GTTCGGCCGAAAGGCAAC (((..(((....)))))), the folding enthalpy in data set [1] was -6.89 kcal/mol. Further, in data set [2], the Tm came out at 31.3 °C.
On the same counts, the results for GTTCGGCGAAAGCCAAC (((.(((....)))))) are -12.3 kcal/mol and 42.9 °C.
On the same counts, the results for GTTCGGCGAAAGCCCAAC (((.(((....))).))) are -11.2 kcal/mol and 37.1 °C.
On to GTTCGGGGAAACCCGAGC (.(((((....))))).), for which the folding enthalpy in data set [1] was -25.5 kcal/mol. For the same sequence, the Tm in data set [2] was 53.3 °C.
GTTCGGGGAAACCTGAAC ((((.((....)).)))): the folding enthalpy in data set [1] is -38.9 kcal/mol. Besides, the Tm in data set [2] turned out to be 49.9 °C.
In the case of GTTCGGGGAAACCTGAGC (.((.((....)).)).), the folding enthalpy in data set [1] is -20.5 kcal/mol. Moreover, in data set [2], the Tm was found to be 32.6 °C.
For GTTCGTCGAAAGACAAC (((.(((....)))))), in that order: -17.2 kcal/mol and 42.5 °C.
For GTTCGTGGAAACACGGAC ((.((((....)))).)), in that order: -42.5 kcal/mol and 54.5 °C.
For GTTCGTGGAAACATGAAC ((((.((....)).)))), in that order: -37.7 kcal/mol and 47.5 °C.
Regarding GTTCTAGGAAACTAGGAC ((.((((....)))).)), the folding enthalpy in data set [1] was -28.5 kcal/mol. In data set [2], the Tm turned out to be 39.7 °C.
Take GTTCTCCGAAAGGAAAAC (((.(((....))).))): in data set [1], the folding enthalpy was -25.2 kcal/mol. For the same sequence, in data set [2], the Tm was 35.5 °C.
As for GTTCTCGAAAGAGGAAC ((((((....))).))), in data set [1], the folding enthalpy was -20.8 kcal/mol. Further, the Tm in data set [2] is 38.3 °C.
On the same counts, the results for GTTCTCGAAAGAGTCAAC ((((((....)))..))) are -10.2 kcal/mol and 23.2 °C.
For GTTCTCGCGAAAGCGAAC (((..(((....)))))), in that order: -7.5 kcal/mol and 27.8 °C.
Turning to GTTCTCGGAAACGAGAAC (((((((....))))))), the folding enthalpy in data set [1] was -34.5 kcal/mol. Further, the Tm in data set [2] is 65.7 °C.
As for GTTCTGCCGAAAGGCAAC (((..(((....)))))), the folding enthalpy in data set [1] was -7.25 kcal/mol. The Tm in data set [2] came to 25.1 °C.
With GTTCTGGGAAACCAAAAC (((.(((....))).))), in data set [1], the folding enthalpy was -12.4 kcal/mol. Further, the Tm in data set [2] was 26.5 °C.
On the same counts, the results for GTTCTGGGAAACCAGAAC (((((((....))))))) are -42.9 kcal/mol and 60.5 °C.
With GTTCTGGGAAACCAGGAC ((.((((....)))).)), the folding enthalpy in data set [1] was -31.8 kcal/mol. For the same sequence, in data set [2], the Tm turned out to be 49.1 °C.
On the same counts, the results for GTTCTGGGAAACTAGAAC (((((.(....).))))) are -29.6 kcal/mol and 42.9 °C.
On the same counts, the results for GTTCTTACGAAAGTAAAC (((..(((....)))))) are -6.21 kcal/mol and 21.9 °C.
Turning to GTTCTTGGAAACAAGGAC ((.((((....)))).)), the folding enthalpy in data set [1] was -23.9 kcal/mol. Moreover, the Tm in data set [2] worked out at 44.6 °C.
For GTTGAACGAAAGTTAAC (((.(((....)))))), in data set [1], the folding enthalpy was -12.3 kcal/mol. Besides, in data set [2], the Tm turned out to be 30 °C.
On to GTTGAACGAAAGTTTAAC (((.(((....))).))), for which the folding enthalpy in data set [1] is -31.7 kcal/mol. The Tm in data set [2] was 45.3 °C.
For the sequence GTTGAAGGAAACTTTAAC (((.(((....))).))), the folding enthalpy in data set [1] is -17.7 kcal/mol. In data set [2], the Tm is 32.1 °C.
For GTTGACCGAAAGGTAAC (((.(((....)))))), in that order: -16.4 kcal/mol and 38.1 °C.
Take GTTGACGAAAGTCACAAC ((((((....)))..))): in data set [1], the folding enthalpy is -9.62 kcal/mol. For the same sequence, the Tm in data set [2] was determined as 36.2 °C.
For the sequence GTTGACGAAAGTCTGAAC ((((((....)))..))), the folding enthalpy in data set [1] was -11.5 kcal/mol. Besides, the Tm in data set [2] came out at 25.1 °C.
For GTTGACGGAAACATCAAC (((((.(....).))))), in that order: -31.8 kcal/mol and 37.2 °C.
As for GTTGACGGAAACGTCAGC (.(((((....))))).), the folding enthalpy in data set [1] is -22 kcal/mol. In data set [2], the Tm was 52.5 °C.
GTTGAGGGAAACCCCAAC ((((.((....)).)))): the folding enthalpy in data set [1] was -26.1 kcal/mol. For the same sequence, in data set [2], the Tm was 43.3 °C.
Regarding GTTGAGTCGAAAGACAAC (((..(((....)))))), the folding enthalpy in data set [1] was -14.6 kcal/mol. Also, the Tm in data set [2] turned out to be 31 °C.
For GTTGATCCGAAAGGAAAC (((..(((....)))))), in that order: -20.8 kcal/mol and 27.6 °C.
For GTTGATCGAAAGATAAC (((.(((....)))))), in that order: -13.3 kcal/mol and 28.9 °C.
For GTTGATCGAAAGATTAAC (((.(((....))).))), in that order: -30.6 kcal/mol and 44.8 °C.
With GTTGATGCGAAAGCAAAC (((..(((....)))))), the folding enthalpy in data set [1] is -13.8 kcal/mol. Also, the Tm in data set [2] was found to be 37.1 °C.
On the same counts, the results for GTTGATGGAAACATCAAC (((((((....))))))) are -46.2 kcal/mol and 57.7 °C.
With GTTGATGGAAACATCAGC (.(((((....))))).), the folding enthalpy in data set [1] is -25 kcal/mol. The Tm in data set [2] is 46.5 °C.
For GTTGATGGAAACATTAAC (((.(((....))).))), in that order: -34.1 kcal/mol and 37.5 °C.
For the sequence GTTGCACGAAAGTGAAC (((.(((....)))))), the folding enthalpy in data set [1] was -14.1 kcal/mol. Also, the Tm in data set [2] came to 39.2 °C.
On the same counts, the results for GTTGCAGGAAACTGCGAC ((.((((....)))).)) are -28 kcal/mol and 53.9 °C.
For GTTGCCACGAAAGTGAAC (((..(((....)))))), in that order: -11.8 kcal/mol and 30.6 °C.
As for GTTGCCGAAAGGCCAAAC ((((((....)))..))), the folding enthalpy in data set [1] is -10.3 kcal/mol. Further, the Tm in data set [2] is 26.9 °C.
As for GTTGCCGAAAGGCGAAAC ((((((....)))..))), in data set [1], the folding enthalpy is -9.33 kcal/mol. Moreover, the Tm in data set [2] was 33.2 °C.
As for GTTGCCGAAAGGCGCAAC ((((((....)))..))), the folding enthalpy in data set [1] is -8.82 kcal/mol. The Tm in data set [2] was determined as 31.9 °C.
GTTGCCTCGAAAGAGAAC (((..(((....)))))): in data set [1], the folding enthalpy was -12.1 kcal/mol. For the same sequence, in data set [2], the Tm came out at 25.4 °C.
With GTTGCGACGAAAGTCAAC (((..(((....)))))), in data set [1], the folding enthalpy was -16.8 kcal/mol. Further, in data set [2], the Tm is 33.5 °C.
As to GTTGCGCGAAAGCGAAC (((.(((....)))))), in data set [1], the folding enthalpy was -13.4 kcal/mol. Moreover, the Tm in data set [2] is 45.5 °C.
For GTTGCGCGAAAGCGGAAC (((.(((....))).))), in that order: -30.9 kcal/mol and 67.6 °C.
On the same counts, the results for GTTGCGGGAAACCGTGAC ((..(((....)))..)) are -20.2 kcal/mol and 45.2 °C.
Regarding GTTGCGGGAAACTGCAGC (.(((.(....).))).), in data set [1], the folding enthalpy was -15.8 kcal/mol. Also, the Tm in data set [2] was found to be 45 °C.
For GTTGCTGAAAAGCAAC ((((((....)))))), in that order: -32.8 kcal/mol and 66 °C.
As to GTTGCTGCGAAAGCAAAC (((..(((....)))))), the folding enthalpy in data set [1] is -14.3 kcal/mol. Moreover, in data set [2], the Tm is 37.8 °C.
Regarding GTTGCTGGAAACAGCAGC (.(((((....))))).), the folding enthalpy in data set [1] was -26.3 kcal/mol. Moreover, in data set [2], the Tm stood at 54.5 °C.
On the same counts, the results for GTTGCTGGAAACAGTAAC (((.(((....))).))) are -29 kcal/mol and 47 °C.
On to GTTGCTGGAAACGGCAAC (((((.(....).))))), for which the folding enthalpy in data set [1] is -43.6 kcal/mol. For the same sequence, in data set [2], the Tm worked out at 55.2 °C.
On the same counts, the results for GTTGGACGAAAGTCAAAC (((.(((....))).))) are -26.9 kcal/mol and 50.9 °C.
For GTTGGACGAAAGTCTAAC (((.(((....))).))), in data set [1], the folding enthalpy was -26.3 kcal/mol. Besides, the Tm in data set [2] turned out to be 51.4 °C.
Consider GTTGGAGAAATCCAAC ((((((....)))))), for which, in data set [1], the folding enthalpy was -32 kcal/mol. For the same sequence, in data set [2], the Tm stood at 52 °C.
For GTTGGCCGAAAGGCGAAC (((.(((....))).))), in that order: -26.6 kcal/mol and 57.4 °C.
For GTTGGCGAAAGCCGGAAC ((((((....)))..))), in that order: -7.97 kcal/mol and 27.8 °C.
Consider GTTGGCGGAAACGCTAGC (.(.(((....))).).), for which the folding enthalpy in data set [1] was -13.2 kcal/mol. Further, in data set [2], the Tm is 34.5 °C.
For GTTGGGGGAAACCCCGAC ((.((((....)))).)), in data set [1], the folding enthalpy was -24.2 kcal/mol. Besides, the Tm in data set [2] was determined as 56.6 °C.
On the same counts, the results for GTTGGGGGAAACCCTAGC (.(.(((....))).).) are -9.75 kcal/mol and 24.6 °C.
For GTTGGGGGAAACCTCAAC ((((.((....)).)))), in that order: -32 kcal/mol and 47.8 °C.
Turning to GTTGGGGGAAACCTCAGC (.((.((....)).)).), the folding enthalpy in data set [1] is -17.4 kcal/mol. The Tm in data set [2] was found to be 31 °C.
As to GTTGGTGGAAACACTGAC ((..(((....)))..)), the folding enthalpy in data set [1] is -15.9 kcal/mol. Further, in data set [2], the Tm is 34.8 °C.
Regarding GTTGGTGGAAACGTCAAC ((((..(....)..)))), in data set [1], the folding enthalpy is -16.1 kcal/mol. Moreover, the Tm in data set [2] stood at 33.5 °C.
For GTTGTACCGAAAGGTAAC (((..(((....)))))), the folding enthalpy in data set [1] was -23.7 kcal/mol. In addition, in data set [2], the Tm is 47.4 °C.
For GTTGTACGAAAGTAAAC (((.(((....)))))), in that order: -21.9 kcal/mol and 39.7 °C.
With GTTGTACGAAAGTAGAAC (((.(((....))).))), the folding enthalpy in data set [1] is -30.1 kcal/mol. Further, in data set [2], the Tm is 44 °C.
For GTTGTATCGAAAGATAAC (((..(((....)))))), in that order: -27.3 kcal/mol and 37.1 °C.
For GTTGTCGAAAGACAAAAC ((((((....)))..))), in that order: -13.6 kcal/mol and 36.9 °C.
